Laboratory results published in ChEMBL document CHEMBL4622959, “Design, synthesis and biological evaluation of novel 6-phenyl-1,3a,4,10b-tetrahydro-2H-benzo[c]thiazolo[4,5-e]azepin-2-one derivatives as potential BRD4 inhibitors” (Bioorg Med Chem, 2020).

Experiments:
[1] = biological target: T1, Bromodomain-containing protein 4 (Homo sapiens, UniProt O60885); assay: Displacement of APC-labeled biotinylated-avidin from […]-chelated recombinant human N-terminal GST-tagged BRD4 bromodomain 1 expressed in Escherichia coli preincubated for 15 mins followed by APC-labeled biotinylated-avidin addition and measured after 1 hr under dark condition by TR-FRET assay
MV4-11 [2] = assay: Antiproliferative activity against human MV4-11 cells assessed as reduction in cell viability incubated for 72 hrs by CCK-8 assay; assay type: functional, cell-based; conditions: MV4-11, 72 h
Summary of the method: (§1)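 Cells grown in IMDM with 10% FBS and 1% penicillin–streptomycin at 37 °C in a CO₂ incubator and harvested in log phase. Seeded at 10,000 cells per well in 100 μL medium, cultured 12 h, then given compounds at a range of concentrations for 72 h. CCK-8 added for 1–4 h, absorbance read at 450 nm. IC₅₀ calculated from the dose-response data.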

MV4-11 [3] = assay: Induction of apoptosis in human MV4-11 cells assessed as necrotic cell at 0.5 uM after 12 hrs by Annexin V-FITC/propidium iodide staining-based flow cytometric analysis (reference value: 0.17 %); assay type: functional
HL-60 = assay: Antiproliferative activity against human HL60 cells assessed as reduction in cell viability incubated for 72 hrs by CCK-8 assay; assay type: functional, cell-based; conditions: HL-60, 72 h; summary of the method: as §1
MV4-11 [4] = assay: Cell cycle arrest in human MV4-11 cells assessed as accumulation at G1 phase after 12 hrs by propidium iodide staining based flow cytometric analysis; assay type: functional
MV4-11 [5] = assay: Induction of apoptosis in human MV4-11 cells after 12 hrs by Annexin V-FITC/propidium iodide staining-based flow cytometric analysis; assay type: functional, cell-based
MV4-11 [6] = assay: Induction of apoptosis in human MV4-11 cells assessed as late apoptotic cell at 0.5 uM after 12 hrs by Annexin V-FITC/propidium iodide staining-based flow cytometric analysis (reference value: 1.28 %); assay type: functional
MV4-11 [7] = assay: Induction of apoptosis in human MV4-11 cells assessed as live cell at 0.5 uM after 12 hrs by Annexin V-FITC/propidium iodide staining-based flow cytometric analysis (reference value: 97.99 %); assay type: functional
MV4-11 [8] = assay: Induction of apoptosis in human MV4-11 cells assessed as early apoptotic cell at 0.5 uM after 12 hrs by Annexin V-FITC/propidium iodide staining-based flow cytometric analysis (reference value: 0.56 %); assay type: functional
MV4-11 [9] = assay: Induction of apoptosis in human MV4-11 cells assessed as necrotic cell at 5 uM after 12 hrs by Annexin V-FITC/propidium iodide staining-based flow cytometric analysis (reference value: 0.17 %); assay type: functional
MV4-11 [10] = assay: Induction of apoptosis in human MV4-11 cells assessed as late apoptotic cell at 5 uM after 12 hrs by Annexin V-FITC/propidium iodide staining-based flow cytometric analysis (reference value: 1.28 %); assay type: functional
MV4-11 [11] = assay: Induction of apoptosis in human MV4-11 cells assessed as live cell at 5 uM after 12 hrs by Annexin V-FITC/propidium iodide staining-based flow cytometric analysis (reference value: 97.99 %); assay type: functional
MV4-11 [12] = assay: Induction of apoptosis in human MV4-11 cells assessed as early apoptotic cell at 5 uM after 12 hrs by Annexin V-FITC/propidium iodide staining-based flow cytometric analysis (reference value: 0.56 %); assay type: functional
MV4-11 [13] = assay: Cell cycle arrest in human MV4-11 cells assessed as accumulation at G0/G1 phase at 0.5 uM after 12 hrs by propidium iodide staining based flow cytometric analysis (reference value: 43.91%); assay type: functional
MV4-11 [14] = assay: Cell cycle arrest in human MV4-11 cells assessed as accumulation at G2/M phase at 0.5 uM after 12 hrs by propidium iodide staining based flow cytometric analysis (reference value: 18.19%); assay type: functional
MV4-11 [15] = assay: Cell cycle arrest in human MV4-11 cells assessed as accumulation at S phase at 0.5 uM after 12 hrs by propidium iodide staining based flow cytometric analysis (reference value: 38.62%); assay type: functional
MV4-11 [16] = assay: Cell cycle arrest in human MV4-11 cells assessed as accumulation at G0/G1 phase at 5 uM after 12 hrs by propidium iodide staining based flow cytometric analysis (reference value: 43.91%); assay type: functional
MV4-11 [17] = assay: Cell cycle arrest in human MV4-11 cells assessed as accumulation at G2/M phase at 5 uM after 12 hrs by propidium iodide staining based flow cytometric analysis (reference value: 18.19%); assay type: functional
MV4-11 [18] = assay: Cell cycle arrest in human MV4-11 cells assessed as accumulation at S phase at 5 uM after 12 hrs by propidium iodide staining based flow cytometric analysis (reference value: 38.62%); assay type: functional
[19] = biological target: T1, Bromodomain-containing protein 4; assay: Inhibition of BRD4 in human MV4-11 cells assessed as reduction in c-Myc expression level after 4 hrs by Western blot analysis; assay type: cell-based
Summary of the method: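 Log-phase MV-4-11 cells (IMDM, 10% FBS, 1% penicillin–streptomycin, 37 °C) were treated with compound for 4 h, then lysed at 4 °C and protein quantified. Lysates were run on SDS-PAGE (10% separating, 4% stacking gel) and transferred to PVDF. Membranes were blocked 2 h in 5% non-fat milk/TBST at room temperature, probed for c-Myc, and band intensity quantified from three independent experiments.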

CCCCNC(=O)CC1N=C(c2ccc(Cl)cc2)c2cc(OC)ccc2-c2c1sc(=O)n2C (configuration not stated)
IC50 [1]: 1020 nM
IC50 (MV4-11 [2]): 3480 nM

COc1ccc2c(c1)C(c1ccc(Cl)cc1)=NC(CC(=O)NC1CCCC1)c1sc(=O)n(C)c1-2 (configuration not stated)
Activity (MV4-11 [3]): 0.35%
IC50 [1]: 110 nM
IC50 (MV4-11 [2]): 420 nM
IC50 (HL-60): 5520 nM
Activity (MV4-11 [4]): Dose-dependent effect
Activity (MV4-11 [5]): Dose-dependent effect
Activity (MV4-11 [6]): 5.93%
Activity (MV4-11 [7]): 87.61%
Activity (MV4-11 [8]): 6.1%
Activity (MV4-11 [9]): 0.42%
Activity (MV4-11 [10]): 42.85%
Activity (MV4-11 [11]): 26.76%
Activity (MV4-11 [12]): 29.97%
Activity (MV4-11 [13]): 50.67%
Activity (MV4-11 [14]): 17.93%
Activity (MV4-11 [15]): 31.2%
Activity (MV4-11 [16]): 70.68%
Activity (MV4-11 [17]): 14.11%
Activity (MV4-11 [18]): 15.23%
inhibition [19]: Dose-dependent effect

COc1ccc2c(c1)C(c1ccc(Cl)cc1)=NC(CC(=O)NC1CC1)c1sc(=O)n(C)c1-2 (configuration not stated)
IC50 [1]: 140 nM
IC50 (MV4-11 [2]): 510 nM
IC50 (HL-60): 4560 nM

COc1ccc2c(c1)C(c1ccc(Cl)cc1)=NC(CC(=O)NC(C)(C)C)c1sc(=O)n(C)c1-2 (configuration not stated)
IC50 [1]: 160 nM
IC50 (MV4-11 [2]): 640 nM
IC50 (HL-60): 5410 nM

COc1ccc2c(c1)C(c1ccc(Cl)cc1)=NC(CC(=O)O)c1sc(=O)n(C)c1-2 (configuration not stated)
IC50 [1]: 870 nM
IC50 (MV4-11 [2]): 2860 nM

COc1ccc2c(c1)C(c1ccc(Cl)cc1)=NC(CC(=O)N1CCOCC1)c1sc(=O)n(C)c1-2 (configuration not stated)
IC50 [1]: 480 nM
IC50 (MV4-11 [2]): 940 nM
IC50 (HL-60): 7620 nM

CCNC(=O)CC1N=C(c2ccc(Cl)cc2)c2cc(OC)ccc2-c2c1sc(=O)n2C (configuration not stated)
IC50 [1]: 740 nM
IC50 (MV4-11 [2]): 1780 nM
IC50 (HL-60): 12800 nM

COc1ccc2c(c1)C(c1ccc(Cl)cc1)=NC(CC(=O)N1CCCC1)c1sc(=O)n(C)c1-2 (configuration not stated)
IC50 [1]: 540 nM
IC50 (MV4-11 [2]): 1120 nM
IC50 (HL-60): 10400 nM

Cc1sc2c(c1C)C(c1ccc(Cl)cc1)=N[C@@H](CC(=O)OC(C)(C)C)c1nnc(C)n1-2
Activity (MV4-11 [3]): 0.06%
IC50 (HL-60): 3460 nM
Activity (MV4-11 [4]): Dose-dependent effect
Activity (MV4-11 [6]): 9.14%
Activity (MV4-11 [7]): 85.57%
Activity (MV4-11 [8]): 5.23%
Activity (MV4-11 [9]): 0.24%
Activity (MV4-11 [10]): 59.31%
Activity (MV4-11 [11]): 9.58%
Activity (MV4-11 [12]): 30.87%
Activity (MV4-11 [13]): 57.35%
Activity (MV4-11 [14]): 14.56%
Activity (MV4-11 [15]): 28.09%
Activity (MV4-11 [16]): 83.64%
Activity (MV4-11 [17]): 13.01%
Activity (MV4-11 [18]): 3.35%

COc1ccc2c(c1)C(c1ccc(Cl)cc1)=NC(CC(=O)N1CCCCC1)c1sc(=O)n(C)c1-2 (configuration not stated)
IC50 [1]: 430 nM
IC50 (MV4-11 [2]): 910 nM
IC50 (HL-60): 8690 nM

CCNC(=O)C[C@@H]1N=C(c2ccc(Cl)cc2)c2cc(OC)ccc2-n2c(C)nnc21 [MOLIBRESIB]
IC50 (MV4-11 [2]): 1230 nM

C#CCNC(=O)CC1N=C(c2ccc(Cl)cc2)c2cc(OC)ccc2-c2c1sc(=O)n2C (configuration not stated)
IC50 [1]: 210 nM
IC50 (MV4-11 [2]): 700 nM
IC50 (HL-60): 8460 nM

COc1ccc2c(c1)C(c1ccc(Cl)cc1)=NC(CC(=O)Nc1ccccc1)c1sc(=O)n(C)c1-2 (configuration not stated)
IC50 [1]: 200 nM
IC50 (MV4-11 [2]): 670 nM
IC50 (HL-60): 7740 nM

COc1ccc2c(c1)C(c1ccc(Cl)cc1)=NC(CC(=O)Nc1ccc(O)cc1)c1sc(=O)n(C)c1-2 (configuration not stated)
IC50 [1]: 510 nM
IC50 (MV4-11 [2]): 1060 nM
IC50 (HL-60): 9050 nM

CCOC(=O)CC1N=C(c2ccc(Cl)cc2)c2cc(OC)ccc2-c2c1sc(=O)n2C (configuration not stated)
IC50 [1]: 420 nM
IC50 (MV4-11 [2]): 880 nM
IC50 (HL-60): 6210 nM

CCOC(=O)CC1OC(c2ccc(Cl)cc2)c2cc(OC)ccc2-c2c1sc(=O)n2C (configuration not stated)
IC50 [1]: 480 nM
IC50 (MV4-11 [2]): 920 nM
IC50 (HL-60): 5440 nM

COc1ccc2c(c1)C(c1ccc(Cl)cc1)=NC(CC(=O)Nc1ccc(F)cc1)c1sc(=O)n(C)c1-2 (configuration not stated)
IC50 [1]: 680 nM
IC50 (MV4-11 [2]): 1440 nM
IC50 (HL-60): 12400 nM
